# Source: PubChem
# The entries come from a sample that favours hits as a whole.
# CHOP UPR activ: apoptotic UPR (CHOP) activation; CHO-CHOP luciferase reporter, luminescence; percent of tunicamycin response over DMSO baseline; activation, % at 10 µM; 0.34% of 330,000 active;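 active = at 10 µM dose, activation of 40% or more, normalized to positive control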;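 note: 100% = tunicamycin at 10 µg/mL and 0% = DMSO alone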
#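 Evaluation: % reporter activation, DMSO baseline versus tunicamycin full activation; System: CHO-CHOP luciferase reporter cell line; Input: 500 cells/well; Incubation: 6 h compound treatment, 37 °C; Measured by: Steady-Glo luciferase luminescence; Dosing: one dose, 10 µM in 0.5% DMSO; Buffer or medium: F12 medium, 10% FBS; Benchmarks: positive tunicamycin 10 µg/mL, negative DMSO alone.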
# UPR XBP1 act: adaptive UPR (XBP1) activation. CHO-XBP1 luciferase reporter, IRE1-XBP1 UPR activation, luminescence; percent of tunicamycin response, DMSO as zero. activation, % at 20 µM. 0.33% of 330,000 active. AID 463104;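 active = versus positive control, 20 µM dose yields 30% or more activation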;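 note: 100% = tunicamycin at 10 µg/mL and 0% = DMSO only wells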
#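 Assay system: IRE1-XBP1 luciferase reporter CHO line. Input: 1000 cells/well. Buffer or medium: F12 with 10% serum. Doses: 20 µM, 1% DMSO. Times: overnight seeding at 37 °C, 6 h compound treatment at 37 °C. Technique: Steady-Glo luciferase glow luminescence, 10 min after reagent addition.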
# V-ATPase pH: yeast V-ATPase proton transport regulation by pHLuorin. response, % at 10 µM. S. cerevisiae, pHLuorin cytosolic pH fluorescence. 0.37% of 350,000 active; in the data active = response mostly above about 7.3%, no sharp cut-off; inactive = mostly below about 5.4%; note: actives read high
# CHOP inhibitor: CHOP inhibition in unfolded protein response | CHO-K1 CHOP-promoter luciferase, tunicamycin-induced, 15-18 h | inhibition, % at 10 µM | 3.8% of 220,000 active;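 active = compounds that reduced the stress-induced luciferase reporter signal by more than about 70% of percent inhibition, limit read from the data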;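 note: 0% = tunicamycin plus vehicle and 100% = wells without tunicamycin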
# Tb MetRS inh: blocks T. brucei methionyl-tRNA synthetase activity; purified T. brucei MetRS, ATP depletion, Kinase-Glo luminescence; inhibition, % at 11.9 µM; 0.4% of 360,000 active; AID 624268;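 active = inhibition above a per-plate cutoff of the control wells' mean inhibition plus 3 SD, cut at about 5.5% in these data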;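 note: 0% = DMSO wells median and 100% = median of wells with control inhibitor compound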
#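 Assay system: T. brucei methionyl-tRNA synthetase, purified | Medium: HEPES buffer with MgCl2, KCl, DTT, spermine, BSA, pyrophosphatase | Compound: 11.9 µM single point | Incubation: 15 min enzyme-compound preincubation, 2 h reaction, 10 min detection, 25 °C | Measured by: Kinase-Glo luciferase luminescence reporting remaining unconsumed ATP | Measure: % inhibition normalized to control-well medians | Replication: Singlicate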
# Starred values were filed as active, the others as inactive; . = no result given.
SMILES,CHOP UPR activ,UPR XBP1 act,V-ATPase pH,CHOP inhibitor,Tb MetRS inh
O=C(CCCOc1ccc(Cl)cc1Cl)N/N=C/c1cccc([N+](=O)[O-])c1,-1.0,1.3,0.9,75.9*,0.4
COc1ccc(O)c(/C=N/Nc2nc3ccccc3[nH]2)c1,5.3,-1.7,-0.3,-30.9,-0.4
Fc1ccc(-c2nc(-c3cccs3)[nH]c2-c2ccc(F)cc2)cc1,0.8,-0.9,2.0,73.6*,0.2
CC(C)(C)c1ccc(NC(=O)COc2ccc(-n3ccnc3)cc2)cc1,1.7,-7.8,1.1,74.2*,0.0
CN1CCN(CC(=O)Nc2ccc(OC(F)(F)F)cc2)CC1,0.5,6.5,-0.1,.,-0.7
CC(C)Sc1nc(N2CCOCC2)c2c3c(sc2n1)COC(C)(C)C3,0.7,1.9,-0.1,81.5*,-1.2
Cc1cc(C)n(-c2ccc3cccc(NS(C)(=O)=O)c3n2)n1,-3.5,1.1,-3.1,74.2*,-0.6
O=C1CN(C(=O)c2cc([N+](=O)[O-])ccc2Cl)C(c2ccc(F)cc2)c2cc(F)ccc2N1 (stereo not drawn),-0.2,-1.4,-1.3,-7.0,1.2
COc1ccc(Cl)cc1NC(=O)CN1CCC(n2nnc3cc(C)ccc32)CC1,0.6,-4.3,0.0,72.9*,0.1
CN(C)CCCNS(=O)(=O)c1ccc(N2CCC(c3ccc(Cl)cc3)=N2)cc1,8.3,74.9*,.,.,.
O=C(COC(=O)C1CSC2(c3ccc(F)cc3)CCC(=O)N12)NC(=O)NC1CCCC1 (stereo not drawn),-1.2,-2.5,2.2,72.9*,-0.8
Cc1ccccc1-c1nc(C#N)c(N2CCCCC2)o1,2.0,-3.3,1.0,.,-0.5
CC1CCN(S(=O)(=O)c2csc(C(=O)Nc3ccccc3)c2)CC1,-2.9,-4.7,-4.7,76.6*,-0.2
CNc1nc(SC(C)C(=O)Nc2ccc(Cl)c(Cl)c2)nc(N2CCOCC2)n1 (stereo not drawn),-0.2,0.6,2.5,55.7,-0.5
O=c1[nH]c(SCc2ccccc2Cl)nc2c1cnn2-c1ccccc1,0.2,6.8,-0.4,95.8*,-0.2
CN(C)CCNC(=O)c1ccc(COCC(F)(F)F)cc1,-0.4,-6.1,1.8,4.0,-0.2
C=CCc1cccc2cc(C(=O)Nc3ccc(S(=O)(=O)Nc4nnc(CC)s4)cc3)c(=O)oc12,.,.,-6.8,72.4*,-1.5
CCc1ccc(Nc2ncc3c(n2)CC(C)CC3=O)cc1 (stereo not drawn),3.7,2.0,-0.1,73.2*,0.0
COc1cc(NC(C)=O)ccc1-c1cc2ccccc2oc1=O,2.3,0.5,-0.7,4.0,0.1
Cc1ccc2nc(NC(=O)c3ccc(S(=O)(=O)N4CCCc5ccccc54)cc3)sc2c1,10.8,2.8,2.8,76.3*,-0.5
CC(=O)c1sc(Nc2nc3cc4c(cc3s2)OCO4)nc1C,.,.,-0.1,-36.8,-0.4
CCN1CCN(C(=O)Nc2ccccc2OC)CC1,1.4,4.5,-7.0,5.2,-1.0
CCOc1ccccc1-c1nc(C(N)=O)c2[nH]c(=O)n(-c3cccc(C)c3)c2n1,0.6,-1.2,-3.4,-2.0,-0.7
N#CC1=C(N)OC2=C(CCc3ccccc32)C1c1ccccc1Cl (stereo not drawn),4.5,8.0,-0.8,87.5*,0.6
O=C(Nc1nc2n(n1)C(c1ccc(Cl)cc1)CC(c1ccc(Cl)cc1)N2)c1ccco1 (stereo not drawn),1.2,-3.6,.,80.5*,.
SMILES,CHOP UPR activ,UPR XBP1 act,V-ATPase pH,CHOP inhibitor,Tb MetRS inh
CCOC(=O)c1cc2c(ccn2C)n1CC(=O)N(Cc1ccccc1)c1ccc(F)cc1,0.6,-2.5,0.0,70.4*,-1.3
Cc1ccc(Cl)cc1N1CCN(Cc2nnnn2Cc2ccco2)CC1,.,.,0.4,72.4*,0.0
CC(=O)N1CCc2cc(NC(=O)C3(C)CCN3Cc3ccc(C(C)C)cc3)ccc21 (stereo not drawn),.,.,.,.,0.1
CCOC(=O)c1nnn(-c2nc(OC)nc(N3CCCCC3)n2)c1-c1ccccc1,.,.,.,66.5,.
O=C(CNc1cccc(Cl)c1)c1ccc(Cl)cc1,7.9,-0.5,-1.3,74.9*,0.5
Cc1ccsc1/C=N/Nc1cccc(C(=O)O)c1,-9.7,-9.3,-2.0,89.0*,-0.5
Cc1ccc2nc(N3CC(=O)Nc4ccccc43)nc(-c3ccccc3)c2c1,.,.,-3.0,89.3*,-0.5
COc1cc(C(O)c2nc(-c3ccc(F)cc3OC)cs2)ccc1F (stereo not drawn),.,.,.,.,-0.1
